Laboratory results as given in the RNAGym collection of RNA variant scans (doi:10.1002/anie.201605470).

B1: Osa-1-4 twister ribozyme (parent)
chain: CCGCCUAACACUGCCAAUGCCGGUCCCAAGCCCGGAUAAAAGUGGAGGGGGCGG

Variants of: B1
Assay: self-cleavage, relative activity (ratio to wild type); higher = more cleavage; co-transcriptional
Summary of the method: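 Values are relative activity: the fraction cleaved, normalised to wild type. A doped DNA template for a 54-nucleotide twister ribozyme from Oryza sativa had 97 % wild-type base and 1 % of each other base at the 48 positions downstream of the cleavage site. The RNA was transcribed in vitro for 2 h at 37 °C so that it could cleave itself co-transcriptionally, then sequenced deeply, with cleavage status scored from the presence or absence of upstream sequence in reads.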
Work on CCGCCUAACACUGCCAAUGCCGGUCCCAAGCCCGGCUAAAAGUGGAGGGGGUGG [A36C C52U] yielded a self-cleavage of 0.82. For CCGCCUAACACUGCCAAUGCCGGUCCCAAGCCCGGCUAAAAGUGGAGGGGGGGG [A36C C52G], the self-cleavage was 0.51. For CCGCCUAACACUGCCAAUGCCGGUCCCAAGCCCGGCUAAAAGUGGAGGGGGAGG [A36C C52A], the self-cleavage was 0.37. CCGCCUAACACUGCCAAUGCCGGUCCCAAGCCCGGGUAACAGUGGAGGGGGCGG [A36G A40C] gave a self-cleavage of 0.1. CCGCCUAACACUGCCAAUGCCGGUCCCAAGCCCGGGUAAGAGUGGAGGGGGCGG [A36G A40G] gave a self-cleavage of 0.95. For CCGCCUAACACUGCCAAUGCCGGUCCCAAGCCCGGGUAAUAGUGGAGGGGGCGG [A36G A40U], the self-cleavage was 0.96. In the case of CCGCCUAACACUGCCAAUGCCGGUCCCAACCCCGGCUAAAAGUGGAGGGGGCGG [A36C G30C], the self-cleavage is reported as 0.05. CCGCCUAACACUGCCAAUGCCGGUCCCAAACCCGGCUAAAAGUGGAGGGGGCGG [A36C G30A] gave a self-cleavage of 0.02. CCGCCUAACACUGCCAAUGCCGGUCCCAAUCCCGGCUAAAAGUGGAGGGGGCGG [A36C G30U] showed a self-cleavage of 0.03. CCGCCUAACACUGCCAAUGCCGGUCCCAAGCCCGGCUAAAAGUGGAGGCGGCGG [A36C G49C] showed a self-cleavage of 0.06. For CCGCCUAACACUGCCAAUGCCGGUCCCAAGCCCGGCUAAAAGUGGAGGUGGCGG [A36C G49U], the self-cleavage was 0.06. Work on CCGCCUAACACUGCCAAUGCCGGUCCCAAGCCCGGCUAAAAGUGGAGGAGGCGG [A36C G49A] yielded a self-cleavage of 0.06. Variant CCGCCUAACACUGCCAAUGCCGGUCCCAAGCACGGCUAAAAGUGGAGGGGGCGG [A36C C32A] has a self-cleavage of 0.06. With CCGCCUAACACUGCCAAUGCCGGUCCCAAGCGCGGCUAAAAGUGGAGGGGGCGG [A36C C32G] the self-cleavage was 0.06. CCGCCUAACACUGCCAAUGCCGGUCCCAAGCUCGGCUAAAAGUGGAGGGGGCGG [A36C C32U] gave a self-cleavage of 0.07. With CCGCCUAACACUGCCAAUGCCGGUCCCAAGCCGGGCUAAAAGUGGAGGGGGCGG [A36C C33G] the self-cleavage was 0.04. CCGCCUAACACUGCCAAUGCCGGUCCCAAGCCAGGCUAAAAGUGGAGGGGGCGG [A36C C33A] showed a self-cleavage of 0.06. CCGCCUAACACUGCCAAUGCCGGUCCCAAGCCUGGCUAAAAGUGGAGGGGGCGG [A36C C33U] gave a self-cleavage of 0.13. Variant CCGCCUAACACUGCCAAUGCCGGUCCCAAGCCCUGCUAAAAGUGGAGGGGGCGG [A36C G34U] has a self-cleavage of 0.75. Variant CCGCCUAACACUGCCAAUGCCGGUCCCAAGCCCCGCUAAAAGUGGAGGGGGCGG [A36C G34C] has a self-cleavage of 0.39. With CCGCCUAACACUGCCAAUGCCGGUCCCAAGCCCAGCUAAAAGUGGAGGGGGCGG [A36C G34A] the self-cleavage was 0.88. CCGCCUAACACUGCCAAUGCCGAUCCCAAGCCCGGCUAAAAGUGGAGGGGGCGG [A36C G23A] gave a self-cleavage of 0.09. CCGCCUAACACUGCCAAUGCCGCUCCCAAGCCCGGCUAAAAGUGGAGGGGGCGG [A36C G23C] showed a self-cleavage of 0.03. CCGCCUAACACUGCCAAUGCCGUUCCCAAGCCCGGCUAAAAGUGGAGGGGGCGG [A36C G23U] showed a self-cleavage of 0.05. With CCGCCUAACACCGCCAAUGCCGGUCCCAAGCCCGGCUAAAAGUGGAGGGGGCGG [A36C U12C] the self-cleavage was 0.08. Variant CCGCCUAACACGGCCAAUGCCGGUCCCAAGCCCGGCUAAAAGUGGAGGGGGCGG [A36C U12G] has a self-cleavage of 0.13. For CCGCCUAACACAGCCAAUGCCGGUCCCAAGCCCGGCUAAAAGUGGAGGGGGCGG [A36C U12A], the self-cleavage was 0.13. CCGCCUAACACUGCCAAUGCCUGUCCCAAGCCCGGCUAAAAGUGGAGGGGGCGG [A36C G22U] gave a self-cleavage of 0.35. CCGCCUAACACUGCCAAUGCCAGUCCCAAGCCCGGCUAAAAGUGGAGGGGGCGG [A36C G22A] gave a self-cleavage of 0.6. For CCGCCUAACACUGCCAAUGCCCGUCCCAAGCCCGGCUAAAAGUGGAGGGGGCGG [A36C G22C], the self-cleavage was 0.08. CCGCCUAACACUGCCAAUGCCGGUCCCAAGCCCGGCUAAAAGUAGAGGGGGCGG [A36C G44A] showed a self-cleavage of 0.16. With CCGCCUAACACUGCCAAUGCCGGUCCCAAGCCCGGCUAAAAGUUGAGGGGGCGG [A36C G44U] the self-cleavage was 0.37. CCGCCUAACACUGCCAAUGCCGGUCCCAAGCCCGGCUAAAAGUCGAGGGGGCGG [A36C G44C] showed a self-cleavage of 0.58. In the case of CCGCCUAACACUGCCAAUGCCGGUCCCAAGCCCGGCUAAAAGUGGAGGGGGCAG [A36C G53A], the self-cleavage is reported as 0.19. Work on CCGCCUAACACUGCCAAUGCCGGUCCCAAGCCCGGCUAAAAGUGGAGGGGGCUG [A36C G53U] yielded a self-cleavage of 0.13. With CCGCCUAACACUGCCAAUGCCGGUCCCAAGCCCGGCUAAAAGUGGAGGGGGCCG [A36C G53C] the self-cleavage was 0.06. For CCGCCUAACACUGCCAAUGCCGGUCCCAAGCCCGGGUAAAAGUGGAGGGGGCGG [A36G], the self-cleavage was 1.03. Variant CCGCCUAACACUGCCAAUGCCGGUCCCAAGCCCGGGUGAAAGUGGAGGGGGCGG [A36G A38G] has a self-cleavage of 0.99. For CCGCCUAACACUGCCAAUGCCGGUCCCAAGCCCGGGUCAAAGUGGAGGGGGCGG [A36G A38C], the self-cleavage was 1.07. Variant CCGCCUAACACUGCCAAUGCCGGUCCCAAGCCCGGGUUAAAGUGGAGGGGGCGG [A36G A38U] has a self-cleavage of 1.01. In the case of CCGCCUAACACUGCCAAUGCCGGUCCCAAGCCCGGCUAAAAAUGGAGGGGGCGG [A36C G42A], the self-cleavage is reported as 0.1. Variant CCGCCUAACACUGCCAAUGCCGGUCCCAAGCCCGGCUAAAACUGGAGGGGGCGG [A36C G42C] has a self-cleavage of 0.08. CCGCCUAACACUGCCAAUGCCGGUCCCAAGCCCGGCUAAAAUUGGAGGGGGCGG [A36C G42U] gave a self-cleavage of 0.04. CCGCCUAACACUGCCAAUGCCGGUCCCAAGCCCGGCUAAAAGUGGAAGGGGCGG [A36C G47A] gave a self-cleavage of 0.07. CCGCCUAACACUGCCAAUGCCGGUCCCAAGCCCGGCUAAAAGUGGAUGGGGCGG [A36C G47U] showed a self-cleavage of 0.07. Work on CCGCCUAACACUGCCAAUGCCGGUCCCAAGCCCGGCUAAAAGUGGACGGGGCGG [A36C G47C] yielded a self-cleavage of 0.06. Work on CCGCCUAACACUGCCAAUGCCGGUCCCAAGCCCGGCUAAAAGUGGAGGGGUCGG [A36C G51U] yielded a self-cleavage of 0.11. In the case of CCGCCUAACACUGCCAAUGCCGGUCCCAAGCCCGGCUAAAAGUGGAGGGGCCGG [A36C G51C], the self-cleavage is reported as 0.07.
